Measured values taken from ChEMBL document CHEMBL4665889, “Design, Synthesis, and Pharmacological Characterization of a Neutral, Non-Prodrug Thrombin Inhibitor with Good Oral Pharmacokinetics” (J Med Chem, 2020).

Key:
[1] = Clearance in Wistar rat hepatocytes at 1 uM incubated up to 90 mins by LC-MS/MS analysis; type: ADME, cell-based, Hepatocyte; conditions: for CLhep predicted at 1 µM: Wistar
In short: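 Fresh male Wistar rat hepatocytes, 1 × 10⁶ viable cells/mL, in Williams' medium E at 37 °C, pH 7.4, with 1 μM substrate and <1% acetonitrile. Samples at 2–90 min quenched in acetonitrile and analysed by LC-MS/MS.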

[2] = biological target: T1, Nuclear receptor subfamily 1 group I member 2 (Homo sapiens, UniProt O75469); experiment: Activation of human PXR expressed in human HepG2 cells; type: ADME, cell-based
T1 sequence (O75469 whole entry): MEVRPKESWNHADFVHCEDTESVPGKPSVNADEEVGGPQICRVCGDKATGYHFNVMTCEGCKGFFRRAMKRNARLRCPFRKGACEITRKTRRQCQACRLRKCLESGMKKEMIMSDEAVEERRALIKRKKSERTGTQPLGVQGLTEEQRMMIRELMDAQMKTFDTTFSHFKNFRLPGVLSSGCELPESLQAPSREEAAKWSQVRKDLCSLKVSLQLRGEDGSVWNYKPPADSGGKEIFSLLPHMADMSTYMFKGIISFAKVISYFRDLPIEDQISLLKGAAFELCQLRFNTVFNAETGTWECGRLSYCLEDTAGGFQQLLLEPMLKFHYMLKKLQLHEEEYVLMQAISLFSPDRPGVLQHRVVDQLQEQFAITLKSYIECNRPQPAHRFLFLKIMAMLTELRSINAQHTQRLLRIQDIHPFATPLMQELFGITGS
In short: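 HepG2 cells transiently co-transfected with human PXR and a luciferase reporter under the human CYP3A4 promoter, 48 h before readout. 24 h after seeding, 1:3 serial dilutions (2 nM to 50 μM, 0.5% DMSO) added. Luminescence normalized to rifampicin (100%) and DMSO (0%). MEC is the lowest concentration raising signal above 4-fold SD of DMSO background.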

[3] = Permeability from apical to basolateral side in human Caco2 cells incubated for 2 hrs by LC-MS/MS analysis; type: ADME, cell-based; conditions: Caco-2
In short: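 Caco-2 cells grown 15 d on 0.4 μm inserts, TEER ≥600 Ω. Compound (DMSO stock diluted 100-fold) in HBSS pH 7.4 with 10 mM HEPES and 20 mM glucose, added apically or basolaterally. Incubated 2 h at 37 °C and analysed by LC-MS/MS. Papp = (Vr/P0)·(1/S)·(P2/t); mean and SD.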

[4] = AUC/dose in Wistar Hannover rat at 0.3 to 0.5 mg/kg, iv by LC-MS/MS analysis; type: ADME, organism-based; conditions: in vivo, dose 0.3-0.5 mg/kg, time <=24 hrs
In short: (§1)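 Male Wistar Hannover rats, catheterized under isoflurane; one day later iv injection into lateral tail vein at 0.3 to 0.5 mg/kg in plasma containing 2% DMSO. Blood sampled via catheter from 0.033 to 24 h. Plasma precipitated with acetonitrile, analysed by LC-MS/MS (10 mM ammonium acetate pH 3.0/acetonitrile gradient). PK parameters calculated from plasma concentrations.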

[5] = Oral bioavailability in Wistar Hannover rat at 1 mg/kg by LC-MS/MS analysis; type: ADME, organism-based; conditions: in vivo, time <=24 hrs
In short: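 Catheterized male Wistar Hannover rats dosed by gavage at 1 mg/kg in 10% ethanol/40% PEG/50% water. Blood taken via catheter at 0.083 to 24 h. Plasma precipitated with acetonitrile and analysed by LC-MS/MS. Bioavailability derived against iv dosing at 0.3 to 0.5 mg/kg.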

[6] = Half life in Wistar Hannover rat at 0.3 to 0.5 mg/kg, iv by LC-MS/MS analysis; type: ADME, organism-based; conditions: in vivo, dose 0.3-0.5 mg/kg, time <=24 hrs; in short: as §1
[7] = Blood clearance in Wistar Hannover rat at 0.3 to 0.5 mg/kg, iv by LC-MS/MS analysis; type: ADME, organism-based; conditions: whole blood, dose 0.3-0.5 mg/kg, time <=24 hrs; in short: as §1
[8] = Volume of distribution at steady state in Wistar Hannover rat at 0.3 to 0.5 mg/kg, iv by LC-MS/MS analysis; type: ADME, organism-based; conditions: in vivo, dose 0.3-0.5 mg/kg, time <=24 hrs, read-out: Vdss; in short: as §1
[9] = MRT in Wistar Hannover rat at 0.3 to 0.5 mg/kg, iv by LC-MS/MS analysis; type: ADME, organism-based; conditions: in vivo, dose 0.3-0.5 mg/kg, time <=24 hrs; in short: as §1
[10] = Ratio of drug level in blood to plasma in Wistar Hannover rat at 0.3 to 0.5 mg/kg, iv by LC-MS/MS analysis; type: ADME, organism-based; conditions: blood and plasma, dose 0.3-0.5 mg/kg, time <=24 hrs
[11] = biological target: T1, Nuclear receptor subfamily 1 group I member 2; experiment: Activation of human PXR human hepatocytes assessed as induction of CYP3A4 mRNA expression incubated for 48 hrs by qPCR analysis; type: ADME, tissue-based, Hepatocyte
In short: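 Human hepatocytes in collagen sandwich, cultured 1 d, then treated with eight 1:3 serial concentrations for 2 consecutive days with daily media change. mRNA isolated on magnetic beads, reverse transcribed, and quantified by TaqMan qRT-PCR against actin/tubulin. Fold induction over vehicle by ΔΔCt; NOEL reported.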

SMILES | CLhep predicted at 1 µM [1] | MEC [2] | Papp A→B at 2 h [3] | other results
COc1cc(C(=O)N2CC[C@H](O)[C@@H](C)C2)cc2nc(NCc3cccc(Cl)c3)oc12 | 36.7 mL/min/kg |  |  | 
COc1cc(C(=O)N2CC(C)OCC2CCO)cn2nc(NCc3cccc(Cl)c3)nc12 (stereo not drawn) | 31.7 mL/min/kg | 11 µM |  | 
COc1cc(C(=O)N2C[C@@H](C)OC[C@H]2CCO)cc2nc(N[C@H](C)c3cccc(Cl)c3)oc12 | 38.3 mL/min/kg | 1.4 µM |  | 
CCCCCCOC(=O)NC(=N)c1ccc(NCc2nc3cc(C(=O)N(CCC(=O)OCC)c4ccccn4)ccc3n2C)cc1 [DABIGATRAN ETEXILATE] |  |  |  | AUC/dose [4]: 3 kg·h/L; bioavailability [5]: 1.9%; half-life [6]: 1.2 h; clearance [7]: 9.83 mL/min/kg; Vd [8]: 0.54 L/kg; MRT [9]: 1.6 h
COc1cc(C(=O)N2CCC(O)C(C)C2)cc2nc(NC3(c4cccc(Cl)c4)CC3)oc12 (racemic) | 46.7 mL/min/kg |  |  | 
COc1cc(C(=O)N2CC[C@@H](O)C(C)(C)C2)cc2nc(NCc3cccc(Cl)c3)oc12 (racemic) | 51.7 mL/min/kg | 6.3 µM |  | 
COc1cc(C(=O)N2CCC(O)C(C)C2)cc2nc(NCc3cc(Cl)ccn3)oc12 (racemic) | 14.3 mL/min/kg | 3.6 µM | 4.1 ×10⁻⁶ cm/s | 
COc1cc(C(=O)N2CC(C)(CCO)OC[C@H]2C)cc2nc(NCc3cc(Cl)ccn3)oc12 (stereo partly drawn) | 41.7 mL/min/kg | 8 µM |  | blood plasma ratio [10]: 1.08; AUC/dose [4]: 0.23 kg·h/L; NOAEL [11]: > 10000 ng/mL; half-life [6]: 0.44 h; clearance [7]: 66.7 mL/min/kg; Vd [8]: 2 L/kg; MRT [9]: 0.46 h
COc1cc(C(=O)N2CC(C)(CCO)OC[C@H]2C)cc2nc(N[C@H](CF)c3cccc(Cl)c3)oc12 (stereo partly drawn) | 56.7 mL/min/kg | 0.39 µM |  | blood plasma ratio [10]: 0.94; AUC/dose [4]: 0.33 kg·h/L; half-life [6]: 1.1 h; clearance [7]: 53.3 mL/min/kg; Vd [8]: 3.3 L/kg; MRT [9]: 1.1 h
CCC1CC(O)C(C)CN1C(=O)c1cc(OC)c2oc(NCc3cccc(Cl)c3)nc2c1 (racemic) | 61.7 mL/min/kg |  |  | 
COc1cc(C(=O)N2CCC(O)C(C)C2)cn2nc(NCc3cccc(Cl)c3)nc12 (racemic) | 35 mL/min/kg | 20 µM | 7.1 ×10⁻⁶ cm/s | 
COc1cc(C(=O)N2CC(C)CCC2CCO)cc2nc(NCc3cccc(Cl)c3)oc12 (stereo in doubt; 37b) |  | 0.03 µM |  | CLH ([1]; 1.5 h, 1 µM): 56.7 mL/min/kg
COc1cc(C(=O)N2CC(C)OCC2C2CC(O)C2)cc2nc(NCc3cc(Cl)ccn3)oc12 (stereo not drawn) | 45 mL/min/kg | 8.2 µM |  | 
COc1cc(C(=O)N2CC(C)OCC2C2CC(O)C2)cc2nc(N[C@H](CF)c3cccc(Cl)c3)oc12 (stereo partly drawn) | 56.7 mL/min/kg | 3 µM |  | 
COc1cc(C(=O)N2CCC(O)CC2)cc2nc(NCc3cccc(Cl)c3)oc12 | 21.7 mL/min/kg | 3.1 µM | 7.1 ×10⁻⁶ cm/s | 
COc1cc(C(=O)N2CCOC(C)(CCO)C2)cc2nc(N[C@H](C)c3cccc(Cl)c3)oc12 (stereo partly drawn) | 43.3 mL/min/kg | 0.58 µM |  | blood plasma ratio [10]: 1.07; AUC/dose [4]: 0.33 kg·h/L; bioavailability [5]: 38%; half-life [6]: 2.7 h; clearance [7]: 48.3 mL/min/kg; Vd [8]: 5.6 L/kg; MRT [9]: 1.8 h
COc1cc(C(=O)N2CC(C)(CCO)OC[C@H]2C)cn2nc(NCc3cccc(Cl)c3)nc12 (stereo partly drawn) | 46.7 mL/min/kg | 15 µM | 8.1 ×10⁻⁶ cm/s | blood plasma ratio [10]: 1.35; AUC/dose [4]: 0.16 kg·h/L; NOAEL [11]: > 10000 ng/mL; half-life [6]: 0.32 h; clearance [7]: 76.7 mL/min/kg; Vd [8]: 2.2 L/kg; MRT [9]: 0.36 h
COc1cc(C(=O)N2CC(C)OCC2CCO)cc2nc(NCc3cc(Cl)ccn3)oc12 (stereo not drawn) | 20 mL/min/kg | 17 µM | 11.1 ×10⁻⁶ cm/s | blood plasma ratio [10]: 1.08; AUC/dose [4]: 0.39 kg·h/L; NOAEL [11]: > 10000 ng/mL; half-life [6]: 0.5 h; clearance [7]: 40 mL/min/kg; Vd [8]: 1.3 L/kg; MRT [9]: 0.51 h
COc1cc(C(=O)N2CCC(O)C(C)C2)cc2nc(NCc3cc(Cl)ccc3O)oc12 (racemic) |  | 8.3 µM |  | 
COc1cc(C(=O)N2CC(C)C(O)CC2C)cc2nc(NCc3cccc(Cl)c3)oc12 (stereo not drawn) | 56.7 mL/min/kg | 2.6 µM | 12.7 ×10⁻⁶ cm/s | 

Now from value to compound, other results behind:

CLhep predicted at 1 µM [1] | MEC [2] | Papp A→B at 2 h [3] | SMILES | other results
56.7 mL/min/kg | 3.4 µM |  | COc1cc(C(=O)N2CC(C)OCC2C2CC(O)C2)cc2nc(N[C@H](C)c3cccc(Cl)c3)oc12 (stereo partly drawn) | 
63.3 mL/min/kg | 0.26 µM | 13.8 ×10⁻⁶ cm/s | COc1cc(C(=O)N2CC(C)C(O)CC2C2CC2)cc2nc(NCc3cccc(Cl)c3)oc12 (racemic) | 
50 mL/min/kg | 13 µM | 7.2 ×10⁻⁶ cm/s | COc1cc(C(=O)N2CC(C)OCC2C2CC(O)C2)cn2nc(NCc3cccc(Cl)c3)nc12 (stereo not drawn) | 
65 mL/min/kg | 0.26 µM | 6.8 ×10⁻⁶ cm/s | CC[C@@H]1CO[C@@](C)(CCO)CN1C(=O)c1cc(OC)c2oc(N[C@H](C)c3cccc(Cl)c3)nc2c1 | blood plasma ratio [10]: 1.07; AUC/dose [4]: 0.32 kg·h/L; NOAEL [11]: 1111 ng/mL; half-life [6]: 1 h; clearance [7]: 65 mL/min/kg; Vd [8]: 3.7 L/kg; MRT [9]: 1.2 h
63.3 mL/min/kg | 0.32 µM | 19.1 ×10⁻⁶ cm/s | COc1cc(C(=O)N2CC(C)CCC2CCO)cc2nc(NCc3cccc(Cl)c3)oc12 (racemic) | 
 | 1.3 µM |  | COc1cc(C(=O)N2CCOCC2(C)C)cc2nc(NCc3cccc(Cl)c3)oc12 | 
45 mL/min/kg | 1.4 µM | 8.4 ×10⁻⁶ cm/s | COc1cc(C(=O)N2CCC(O)C(C)C2)cc2nc(NCc3cccc(Cl)c3)oc12 (racemic) | 
58.3 mL/min/kg | 0.29 µM |  | COc1cc(C(=O)N2CC(C)(CCO)OC[C@H]2C)cc2nc(N[C@H](C)c3cccc(Cl)c3)oc12 (stereo partly drawn) | 
15.5 mL/min/kg | 0.29 µM |  | COc1cc(C(=O)N2CC(C)OCC2CO)cc2nc(N[C@H](C)c3cccc(Cl)c3)oc12 (stereo partly drawn) | blood plasma ratio [10]: 0.88; AUC/dose [4]: 0.47 kg·h/L; half-life [6]: 1.1 h; clearance [7]: 40 mL/min/kg; Vd [8]: 2.7 L/kg; MRT [9]: 1.3 h
65 mL/min/kg |  | 24.6 ×10⁻⁶ cm/s | CCCN(CC1CCOC1)C(=O)c1cc(OC)c2oc(NCc3cccc(Cl)c3)nc2c1 (racemic) | 
40 mL/min/kg |  | 0.93 ×10⁻⁶ cm/s | COc1cc(C(=O)N2CCC(O)C(C)C2)cc2nc(NCc3cncc(Cl)c3)oc12 (racemic) | 
 |  | 6.2 ×10⁻⁶ cm/s | O=C(NCc1cccc(Cl)c1)c1ccc2cn(CCN3CCOC3=O)nc2c1 | clearance [7]: 23.3 mL/min/kg
58.3 mL/min/kg |  |  | COc1cc(C(=O)N2CCCC2(C)C)cc2nc(NCc3cccc(Cl)c3)oc12 | 
45 mL/min/kg | 2.8 µM | 10.1 ×10⁻⁶ cm/s | COc1cc(C(=O)N2C[C@H](C)OC[C@@H]2CCO)cc2nc(N[C@H](C)c3cccc(Cl)c3)oc12 | 
4.5 mL/min/kg | 0.81 µM | 0.94 ×10⁻⁶ cm/s | COc1cc(C(=O)N2CC(C)C(O)CC2CCO)cc2nc(NCc3cccc(Cl)c3)oc12 (racemic) | 
